# High-throughput results (PubChem BioAssay)
# Most compounds without a hit are left out; they make up all but 2.8% or so of the library.
# NPY2 pot ag = NPY-Y2 potentiators or agonists, primary screen, cell-based; Neuropeptide Y receptor type 2 (Homo sapiens), P49146; cells expressing NPY-Y2, potentiator/agonist read-out; activation, % at 3.6 µM; 220,000 tested, 0.45% active; AID 1359, 2008; in the data active = activation above about 27%;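 note: cells stimulated with NPY near EC25 plus isoproterenol at EC100; 0% = vehicle plus submaximal agonist and 100% = vehicle plus saturating agonist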
# EP2 mod = EP2 receptor modulators, cAMP readout, primary screen, cell-based, HTRF cAMP, PGE2 stimulation; Prostaglandin E2 receptor EP2 subtype (Homo sapiens), P43116; EP2-expressing cells, cAMP HTRF FRET, PGE2 co-stimulation; induction, % at 25 µM; 260,000 tested, 0.83% active;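 active = compounds whose cAMP rise, as percent of the full-agonist control response, exceeds 60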;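 note: rat C6 glioma line stably carrying human EP2 under a CMV promoter; the protocol text gives 20 µM as final concentration; 100% = response of wells given 1 µM PGE2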
# Target sequence (P43116 whole entry, looked up): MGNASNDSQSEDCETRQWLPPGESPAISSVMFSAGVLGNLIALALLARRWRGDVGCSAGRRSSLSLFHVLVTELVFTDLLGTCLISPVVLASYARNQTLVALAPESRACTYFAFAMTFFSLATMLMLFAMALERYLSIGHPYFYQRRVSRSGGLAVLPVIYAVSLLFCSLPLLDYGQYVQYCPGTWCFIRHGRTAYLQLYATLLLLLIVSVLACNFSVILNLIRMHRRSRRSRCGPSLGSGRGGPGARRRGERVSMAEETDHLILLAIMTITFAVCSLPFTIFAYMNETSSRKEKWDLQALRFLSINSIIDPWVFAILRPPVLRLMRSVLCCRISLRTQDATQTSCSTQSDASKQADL
# NPY-Y1 PAM-ag = NPY-Y1 receptor potentiators or agonists, primary screen, cell-based; NPY-Y1 expressing cells, potentiator/agonist activation; 220,000 tested, 0.37% active; activation, % at 3.6 µM; Neuropeptide Y receptor type 1 (Homo sapiens), P25929; in the data active = activation above about 33%, passing the limit was not always enough;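 note: cells stimulated with NPY at EC10 then isoproterenol at EC100; 0% = low agonist plus stimulus and 100% = saturating agonist plus stimulus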
# Target sequence (P25929 whole entry, looked up): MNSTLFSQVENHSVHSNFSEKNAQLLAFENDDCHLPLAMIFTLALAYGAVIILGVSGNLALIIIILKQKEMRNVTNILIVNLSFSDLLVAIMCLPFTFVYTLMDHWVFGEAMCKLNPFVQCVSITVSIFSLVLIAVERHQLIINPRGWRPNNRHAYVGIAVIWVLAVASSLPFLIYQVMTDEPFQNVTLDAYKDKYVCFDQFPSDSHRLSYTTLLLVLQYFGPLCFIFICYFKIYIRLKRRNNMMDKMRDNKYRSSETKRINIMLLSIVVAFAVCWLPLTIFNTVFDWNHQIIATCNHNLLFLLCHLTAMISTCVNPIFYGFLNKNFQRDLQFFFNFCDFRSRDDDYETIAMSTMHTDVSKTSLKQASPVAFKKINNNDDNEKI
# NPY-Y1 antag = NPY-Y1 receptor antagonists, primary screen, cell-based. HEK293-CNG Y1 cells, membrane potential fluorescence; NPY at EC95, then isoproterenol. inhibition, % at 3.6 µM. 200,000 tested, 1% active;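 active = inhibition above the campaign mean inhibition of all tested compounds plus 3 SD, cut at about 20% in these data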;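 note: 0% = DMSO wells given NPY plus isoproterenol and 100% = isoproterenol alone without NPY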
#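 Material: HEK293 Y1/CNG channel cell line | Also added: NPY (25 nM), isoproterenol (1 µM), Ro 20-1724 (25 µM) | Compound: One concentration, 3.6 µM, in 0.4% DMSO | Schedule: 3 h dye uptake, 1 h room-temperature compound, 45 min post-isoproterenol | Signal: Membrane-potential fluorescent dye readout | Read-out: % inhibition of NPY effect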
# EP2 antag = human EP2 receptor antagonists, primary screen, TR-FRET cAMP, C6 glioma cells; C6 glioma cells expressing human EP2; cells stimulated with saturating PGE2; inhibition, % at 25 µM; 260,000 tested, 0.52% active;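 active = percent inhibition above 40 after rounding to a whole number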;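 note: rat C6 glioma host cells with rolipram phosphodiesterase inhibitor present; the protocol text gives 20 µM as final concentration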
# NPY Y2 blocker = NPY-Y2 receptor antagonists, primary screen, cell-based; Neuropeptide Y receptor type 2 (Homo sapiens), P49146; NPY-Y2 expressing cells, antagonist mode; inhibition, % at 2.7 µM; 140,000 tested, 0.99% active; AID 793, 2007; in the data active = inhibition above about 17%;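 note: 0% = vehicle with agonist challenge and 100% = reference antagonist with challenge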
# NPY-Y2 pot conf = NPY-Y2 potentiators or agonists, confirmation, cell-based; shares compounds with NPY2 pot ag; cell-based NPY-Y2 potentiator/agonist assay; activation, % at 3.6 µM; 450 tested, 20% active; AID 1539, 2009; in the data active = activation above about 33%
# NPY-Y1 counter = NPY-Y1 potentiators or agonists, counter-screen for NPY-Y2 potentiator project, cell-based, fluorescence | shares compounds with NPY2 pot ag | Y1 HEK293-CNG cells, membrane potential fluorescence | activation, % at 3.6 µM | 450 tested, 20% active | AID 1651, 2009; in the data active = activation above about 45%;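 note: cells stimulated with submaximal NPY then isoproterenol with phosphodiesterase inhibitor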
# NPY-Y1 ag 2 = NPY-Y1 direct agonists, selectivity assay for NPY-Y2 potentiator project, cell-based, fluorescence; shares compounds with NPY2 pot ag; HEK293 Y1-CNGC, membrane potential fluorescence, agonism; activation, % at 3.6 µM; 450 tested, 37% active; AID 1702, 2009;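 active = activation above the mean of DMSO-only control wells plus 3 SD, cut at about 18% in these data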;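 note: cells stimulated with 1 µM isoproterenol plus the PDE inhibitor Ro 20-1724; 0% = isoproterenol with DMSO and no NPY and 100% = 40 nM NPY; Y1 agonists lower the membrane potential dye signal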
# CNGC inh = CNGC cAMP sensor activity inhibitors, counter-screen for NPY-Y2 potentiator project, cell-based, HEK293-CNG parental, membrane potential fluorescence | isoproterenol cAMP | shares compounds with NPY2 pot ag | inhibition, % at 3.6 µM | 450 tested, 32% active;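 active = inhibition above the control-well mean plus 3 SD of those wells, cut at about 22% in these data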;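 note: 0% = DMSO with isoproterenol and 100% = DMSO without isoproterenol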
# Y2 agonist ctr = NPY-Y2 direct agonists, counter-screen for NPY-Y2 potentiator project, cell-based, fluorescence; shares compounds with NPY2 pot ag; HEK293 Y2/CNGC cells, membrane potential fluorescence, agonist mode; activation, % at 3.6 µM; 450 tested, 56% active;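 active = activation above the mean of solvent-only control wells plus 3 SD, cut at about 10% in these data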;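 note: cells stimulated by isoproterenol with no NPY added so direct agonism is tested; 0% = DMSO with isoproterenol alone and 100% = NPY at EC100 plus isoproterenol; agonism lowers probe fluorescence through less cAMP and CNG channel opening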
# The depositor's hits bear a star; . = no result given.
SMILES,NPY2 pot ag,EP2 mod,NPY-Y1 PAM-ag,NPY-Y1 antag,EP2 antag,NPY Y2 blocker,NPY-Y2 pot conf,NPY-Y1 counter,NPY-Y1 ag 2,CNGC inh,Y2 agonist ctr
Nc1ccccc1NC1CCCCC1,36*,-19,33,-3,2,.,21,34,17,26*,24*
CC(C)N(C(=O)CNCc1cccs1)C(C)C,.,-3,.,.,13,.,.,.,.,.,.
O=c1[nH]c(N2CCCC2)nc2c1CN(Cc1nnnn1CCc1ccccc1)CC2,.,-15,.,.,.,.,.,.,.,.,.
CCOC(=O)N1CCN(CC(O)COCC2=CCC3CC2C3(C)C)CC1 (centres undefined),43*,15,17,-5,11,2,7,15,15,-1,-1
COc1ccc(Nc2nc(N)c([N+](=O)[O-])c(NCc3ccccc3)n2)cc1,-23,37,12,.,7,.,.,.,.,.,.
Cc1nnc(NC(=O)CSc2nnc(-c3ccoc3C)n2-c2cccc(Cl)c2)s1,.,-3,.,.,15,.,.,.,.,.,.
OC1(c2ccc(F)cc2)CSC(=Nc2cccnc2)N1Cc1ccco1 (centres undefined),34*,12,26,-11,4,.,7,19,5,-2,7
CC(C)OC(=O)C(C)Nc1n[nH]c(=S)[nH]c1=O (centres undefined),73*,-46,3,2,105*,.,1,-2,10,-1,11*
Cc1ccccc1N(CC(=O)Nc1ccccc1C(=O)NCc1ccco1)S(=O)(=O)c1ccccc1,9,1,7,6,1,2,.,.,.,.,.
COc1cc(C(=S)N2CCN(c3ccccc3Cl)CC2)cc(O)c1O,31*,-21,16,2,8,.,0,8,-1,7,23*
Cc1cc(C)cc(NC(=S)N2CCC(N(C)CC3CCCO3)CC2)c1 (centres undefined),31*,2,12,-2,6,.,7,3,-3,5,10
CCOc1ccc(N2C(=O)C(CC(=O)Nc3ccccc3)N(Cc3ccccn3)C2=S)cc1 (centres undefined),14,-42,23,-10,1,.,.,.,.,.,.
OC(COc1ccc(-c2ccccc2)cc1)CN1CCOCC1 (centres undefined),56*,-32,10,3,4,.,-5,-11,3,2,2
CCCCOc1ccc(CCC(=O)N/N=C/c2ccco2)cc1,-10,-1,-1,.,8,.,.,.,.,.,.
Cc1ccc2c(c1)cc(CN(Cc1ccc3c(c1)OCO3)C(=O)c1cccs1)c1nnnn12,.,28,.,.,20,.,.,.,.,.,.
Cc1ccccc1OCC(O)CN1CCC(C)CC1 (centres undefined),37*,-18,31,-4,5,.,21,34,19*,3,42*
Cc1ccc(N2C(SCC(=O)O)=NC(=Nc3cccc(C)c3)C23CCCC3)cc1,70*,-6,23,2,6,.,-3,0,-10,0,-8
CCOC(=O)c1cnc(SCC(=O)Nc2ccccc2CC)nc1N,.,13,.,.,5,.,.,.,.,.,.
Cc1c(Cl)cccc1NC(=O)COc1ccc(S(=O)(=O)N2CCCC2)cc1,.,-19,.,.,6,.,.,.,.,.,.
O=C(O)c1nccnc1C(=O)Nc1ccc(Oc2c(Cl)cccc2Cl)nc1,73*,-2,12,.,1,.,-3,-2,-12,-8,0
C=CCn1c2cc(C)sc2c2cnn(CC(=O)N3CCC(C(N)=O)CC3)c(=O)c21,.,-11,.,.,.,.,.,.,.,.,.
CCc1c(C)nc2ncnn2c1NCc1ccccc1,.,-36,.,.,13,.,.,.,.,.,.
CC(=O)c1ccc(NC(=O)CSc2nnc(-c3ccoc3C)n2CC2CCCO2)cc1 (centres undefined),.,26,.,.,11,.,.,.,.,.,.
Cc1cc(C)nc(Oc2ccc(Br)cc2)n1,91*,26,-7,.,6,.,0,4,-8,1,3
COc1ccc(-n2nnnc2SCC(=O)NCCc2ccccc2)cc1OC,56*,0,14,3,6,.,-2,-4,-1,5,17*
SMILES,NPY2 pot ag,EP2 mod,NPY-Y1 PAM-ag,NPY-Y1 antag,EP2 antag,NPY Y2 blocker,NPY-Y2 pot conf,NPY-Y1 counter,NPY-Y1 ag 2,CNGC inh,Y2 agonist ctr
CCc1cccc(NC(=O)c2cc(OC)c(OC)c(OC)c2)c1,61*,-48,-10,3,7,.,-7,-8,-20,-2,-1
CCn1c(COc2ccc(Cl)cc2)nnc1SCC(=O)NC(C)(C)C,.,5,.,.,10,.,.,.,.,.,.
CCCOc1ccc(CCC(=O)N/N=C/c2ccco2)cc1,100*,2,8,.,7,.,2,3,-5,1,6
CCOc1cc(/C=N\NC(=O)c2ccc(NC(=O)C(C)(C)C)cc2)ccc1OC(=O)c1ccc(C)cc1,-4,-6,13,4,6,2,.,.,.,.,.
Cc1nc(-c2cn[nH]c2)c2cc(C)oc2n1,107*,16,11,-1,12,-2,-8,0,-12,3,-10
CCOC(=O)CSCC(=O)N1N=C(c2cccs2)CC1c1ccc(F)cc1 (centres undefined),1,25,6,-1,5,4,.,.,.,.,.
COc1cccc(OC)c1C(=O)OCC(=O)Nc1sc2c(c1C#N)CCC2,.,-39,.,.,15,.,.,.,.,.,.
O=C(/C=C/c1ccc([N+](=O)[O-])cc1)NCCc1ccc(F)cc1,46*,-92,9,2,4,.,0,-2,-5,-1,9
Cc1cc(C(F)(F)F)n2nc(-c3sccc3-n3cccc3)cc2n1,-15,33,-9,5,.,1,.,.,.,.,.
